Assay results from paper PMC7312786 (Biochemistry, 2018).

Key:
Type in all cases: biochemical
[1] = target: T1, hRev1 (Homo sapiens, UniProt Q9UBZ9); assay: Gel-based pol extension assay, hRev1; settings: read-out: IC50, hRev1, gel-based assay; best-fit value (95% confidence interval), three experiments
T1 sequence (Q9UBZ9 330-833): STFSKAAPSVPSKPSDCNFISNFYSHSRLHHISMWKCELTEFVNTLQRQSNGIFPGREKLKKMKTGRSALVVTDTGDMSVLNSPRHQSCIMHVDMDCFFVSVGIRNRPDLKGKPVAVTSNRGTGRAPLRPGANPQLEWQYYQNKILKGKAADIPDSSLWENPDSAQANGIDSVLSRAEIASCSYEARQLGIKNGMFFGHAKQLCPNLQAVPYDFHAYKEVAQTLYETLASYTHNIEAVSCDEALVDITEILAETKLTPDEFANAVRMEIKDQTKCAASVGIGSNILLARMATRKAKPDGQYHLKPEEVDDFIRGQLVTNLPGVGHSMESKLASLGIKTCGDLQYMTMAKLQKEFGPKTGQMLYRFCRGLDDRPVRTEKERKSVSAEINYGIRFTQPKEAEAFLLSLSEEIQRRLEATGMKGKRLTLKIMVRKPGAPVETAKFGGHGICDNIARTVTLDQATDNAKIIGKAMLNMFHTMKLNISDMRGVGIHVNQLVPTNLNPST

[2] = target: T2, hpol ι (Homo sapiens, UniProt Q9UNA4); assay: Gel-based pol extension assay, hpol ι; settings: relative to hpol η / hRev1
T2 sequence (Q9UNA4 1-446): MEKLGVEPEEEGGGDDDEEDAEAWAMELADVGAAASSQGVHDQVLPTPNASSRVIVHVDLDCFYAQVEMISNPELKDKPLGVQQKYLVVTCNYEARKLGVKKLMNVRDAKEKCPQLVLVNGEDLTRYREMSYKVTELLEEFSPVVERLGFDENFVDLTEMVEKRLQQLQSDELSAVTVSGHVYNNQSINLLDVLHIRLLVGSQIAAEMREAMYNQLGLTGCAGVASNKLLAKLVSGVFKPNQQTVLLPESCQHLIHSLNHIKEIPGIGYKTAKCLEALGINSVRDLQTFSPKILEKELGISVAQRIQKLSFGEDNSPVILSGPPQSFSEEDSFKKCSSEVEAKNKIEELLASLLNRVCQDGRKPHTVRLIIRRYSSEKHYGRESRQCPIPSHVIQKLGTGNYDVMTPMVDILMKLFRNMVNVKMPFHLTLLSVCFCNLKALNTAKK
Outline: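 Gel extension assay with hpol ι core (residues 1–446) or hpol κ core (residues 19–526). Enzyme 2 nM preincubated 5 min with increasing test compound in 50 mM HEPES pH 7.5, 50 mM NaCl, 1 mM DTT, 0.1 mg/mL BSA, 10% glycerol. Started at 37 °C with 200 nM FAM-labeled 13/18-mer primer–template, 10 μM each dNTP, 5 mM MgCl₂. Quench: 20 mM EDTA/95% formamide, 95 °C. Triplicate; IC50 mean ± SD.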

[3] = target: T3, hpol ε (Homo sapiens, UniProt Q07864, D275A/E277A); assay: Fluorescence-based pol activity assay, hpol ε
T3 sequence (Q07864 1-1189 D275A/E277A limits assumed): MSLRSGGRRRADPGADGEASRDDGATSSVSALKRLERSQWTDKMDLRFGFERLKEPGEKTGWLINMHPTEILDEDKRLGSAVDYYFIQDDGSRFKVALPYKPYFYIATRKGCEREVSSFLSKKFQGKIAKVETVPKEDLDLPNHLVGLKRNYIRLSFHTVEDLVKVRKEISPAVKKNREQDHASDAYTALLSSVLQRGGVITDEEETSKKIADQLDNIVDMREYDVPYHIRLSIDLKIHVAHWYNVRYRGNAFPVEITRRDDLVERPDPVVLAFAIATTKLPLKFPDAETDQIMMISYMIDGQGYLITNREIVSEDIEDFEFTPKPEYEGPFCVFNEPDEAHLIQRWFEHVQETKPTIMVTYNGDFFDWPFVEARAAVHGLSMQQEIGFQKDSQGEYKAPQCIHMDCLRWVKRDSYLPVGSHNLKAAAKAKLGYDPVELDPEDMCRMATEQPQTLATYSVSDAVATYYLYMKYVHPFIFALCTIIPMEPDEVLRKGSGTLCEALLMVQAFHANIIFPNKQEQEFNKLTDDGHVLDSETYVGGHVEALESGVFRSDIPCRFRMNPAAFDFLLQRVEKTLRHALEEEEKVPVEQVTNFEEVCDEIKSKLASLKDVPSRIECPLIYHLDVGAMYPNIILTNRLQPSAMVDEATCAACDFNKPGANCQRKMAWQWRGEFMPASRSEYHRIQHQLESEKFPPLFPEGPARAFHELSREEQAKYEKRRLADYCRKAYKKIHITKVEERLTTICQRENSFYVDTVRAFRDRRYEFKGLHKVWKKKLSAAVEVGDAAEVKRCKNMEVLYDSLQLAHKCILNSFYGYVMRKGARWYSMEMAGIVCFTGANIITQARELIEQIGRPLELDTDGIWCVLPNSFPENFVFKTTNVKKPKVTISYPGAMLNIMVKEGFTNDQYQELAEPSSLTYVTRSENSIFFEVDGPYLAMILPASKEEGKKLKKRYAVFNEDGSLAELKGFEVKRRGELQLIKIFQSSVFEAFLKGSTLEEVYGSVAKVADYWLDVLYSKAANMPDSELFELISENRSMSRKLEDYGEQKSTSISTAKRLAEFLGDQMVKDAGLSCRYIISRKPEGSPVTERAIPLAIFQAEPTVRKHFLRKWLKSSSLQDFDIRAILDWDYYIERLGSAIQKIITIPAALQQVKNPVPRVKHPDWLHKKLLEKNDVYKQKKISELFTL

[4] = target: T4, hpol λ (Homo sapiens, UniProt Q9UGP5); assay: Fluorescence-based pol activity assay, hpol λ
T4 sequence (Q9UGP5 251-575 limits assumed): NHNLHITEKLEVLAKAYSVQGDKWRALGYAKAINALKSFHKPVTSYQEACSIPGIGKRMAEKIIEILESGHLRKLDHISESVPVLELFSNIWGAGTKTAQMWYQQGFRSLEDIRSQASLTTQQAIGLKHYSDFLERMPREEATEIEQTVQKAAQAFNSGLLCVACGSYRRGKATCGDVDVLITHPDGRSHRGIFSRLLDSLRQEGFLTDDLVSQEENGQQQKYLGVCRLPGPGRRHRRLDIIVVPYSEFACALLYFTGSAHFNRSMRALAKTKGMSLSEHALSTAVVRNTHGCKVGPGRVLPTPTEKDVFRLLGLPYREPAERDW

O=C1NC(=S)NC(=O)C1=Cc1cn(Cc2ccc3ccccc3c2)c2ccc(Cl)cc12 [PNR-7-02, 5-((5-chloro-1-(naphthalen-2-ylmethyl)-1H-indol-3-yl)methylene)-2-thioxodihydropyrimidine-4,6-(1H,5H)-dione]
IC50 [1]: 8 µM
Increase in IC50 against hpol η (so in the source); first of 'hpols η and κ') [2]: ~3 fold
Pol activity relative to DMSO control, hpol ε ([3]; 20 μM PNR-7-02, mean (±SD)): 32 (±5) %
Specificity for hpol η over replicative pols (hpol ε) ([3]; from activity at 20 μM PNR-7-02): 5–10 fold
Effect on catalysis by hpol λ ([4]; 20 μM PNR-7-02): strongly inhibited
Pol activity relative to DMSO control, hpol λ ([4]; 20 μM PNR-7-02, mean (±SD)): 5.9 (±2.1) %
IC50 ([4]; read-out: IC50, hpol λ, best-fit value and 95% confidence interval, three replicates): 8 µM
